Plk1 PBD FP – blocks phosphopeptide binding to human Plk1 polo box domain; Plk1 PBD phosphopeptide binding, fluorescence polarization; 0.13% of 97,000 active; inhibition, %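 (tested at about 20 µM)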; P53350; AID 693; in the data active = inhibition above about 34%, passing the limit was not always enough
LYP inh 2 – blocks human PTPN22 phosphatase activity. AID 640. inhibition, % at 2 µM. 0.21% of 96,000 active. recombinant LYP catalytic domain, DiFMUP fluorescence. Q9Y2R2;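 active = inhibition at 2 µM at or above a set limit, the screen mean plus 3 SD, cut at about 24% in these data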;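 also: 0% = DMSO with enzyme and 100% = enzyme fully blocked by orthovanadate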
PTPN22 act – LYP (human) phosphatase activation | Q9Y2R2 | activation, % at 2 µM | recombinant LYP, DiFMUP fluorescence; 0 = plate median, 100 = signal doubled | 0.11% of 96,000 active;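 active = activation at 2 µM above a set limit, the mean plus 5 SD, cut at about 37% in these data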
Rev-RRE block – disrupts HIV-1 Rev binding to RRE RNA; 0.79% of 97,000 active; AID 704; P05866; inhibition, % at 8 µM; Rev peptide-RRE RNA binding, FRET;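 active = inhibition above the screen-wide mean plus 3 SD, cut at about 35% in these data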;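 also: 0% = median DMSO wells and 100% = median Neomycin B control wells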
Target sequence (P05866 whole entry, looked up): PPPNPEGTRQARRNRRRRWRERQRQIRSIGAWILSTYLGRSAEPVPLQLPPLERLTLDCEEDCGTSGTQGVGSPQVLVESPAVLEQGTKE
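Assay system: labelled RRE RNA duplex and labelled Rev peptide / Medium: HEPES pH 7.5 salt buffer with EDTA / Reagent: labelled Rev peptide / Schedule: 5 + 15 min at 25 °C / Signal: FRET, excitation 480 nm, emission 540 nm donor and 671 nm acceptor / Benchmarks: DMSO and neomycin B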
PLK1 kinase inh – blocks human PLK1 kinase activity; 0.53% of 97,000 active; P53350; recombinant PLK1 kinase, TR-FRET peptide phosphorylation; inhibition, % at 10 µM; AID 619;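 active = inhibition of 50% or more in the single-concentration screen; inactive = inhibition below 50%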;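 also: 0% = DMSO max control and 100% = H-89 dihydrochloride min control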
EphB4 ephrin blk – blocks human EphB4 binding to ephrin-B2; P54760; EphB4 LBD / TNYL-RAW-Alexa532 peptide, fluorescence polarization; inhibition, % at 7 µM; 0.15% of 97,000 active; AID 720;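 active = inhibition above the screen-wide mean inhibition plus 3 SD, cut at about 15% in these data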;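 also: 0% = DMSO wells and 100% = excess unlabeled TNYL-RAW peptide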
Numbers without * were called inactive; / = no result shown; [ ] = remark or other dose. Compounds with a hit are over-represented: about 1.8% of the library has one in this group of screens.

SMILES	Plk1 PBD FP	LYP inh 2	PTPN22 act	Rev-RRE block	PLK1 kinase inh	EphB4 ephrin blk
Cc1sc2nc(SCC(=O)NCc3cccs3)[nH]c(=O)c2c1C	25	-5	3	-1	52*	-3
O=C(CC1Nc2ccccc2NC1=O)c1ccccc1 (stereo not drawn)	-17	0	-1	73*	-10	13
CCOC(=O)c1sc2nc(N3CCOCC3)c3c(c2c1N)CCCC3	13	8	-5	2	-6	1
CC1(C)C(=O)Nc2ccccc2N1C(=O)COC(=O)c1ccc(Cl)c(S(=O)(=O)NCc2ccccc2)c1	11	2	0	17	-32	-4
CCc1ccc(/C=C2\CN(CC)Cc3c2nc2ccccc2c3C(=O)O)cc1	4	8	-4	40*	6	-1
CC(Sc1nnc(CNc2cccc3ccccc23)n1-c1ccccc1)C(=O)N/N=C/c1ccco1 (stereo not drawn)	17	14	-10	-1	-10	-1
Cc1oc(-c2ccc(Cl)cc2)nc1CS(=O)CC(=O)NCCN1CCCC1 (stereo not drawn)	-2	/	/	-2	60*	-3
Cc1ccccc1C1C(C#N)=C2NC(=O)c3c(sc4c3CCCCC4)N2C2=C1C(=O)CC(C)(C)C2 (stereo not drawn)	-51	2	1	40*	-10	0
Cc1ccc(N=Cc2sc(O)c3ccccc23)c(C)c1	23	-1	2	93*[fluorescence artefact?]	-9	-4
Cc1ccc(-c2nc(CS(=O)CC(=O)NCCN3CCCC3)c(C)o2)cc1 (stereo not drawn)	0	/	/	2	63*	2
CCC1(CC)Cc2ccccc2C(Nc2c(C)n(C)n(-c3ccccc3)c2=O)=N1	10	2	-1	3	-7	-3
CC1CC(c2ccccc2)n2nc(N3C(=O)c4ccccc4C3=O)nc2N1 (stereo not drawn)	2	2	-4	2	0	-1
O=C1CC(=C(c2ccccc2)c2ccccc2)C(=O)N1CCCCN1CCN(c2ccccc2)CC1	-8	19	-19	7	1	3
O=C(NCCCN1CCCC1=O)NC12CC3CC(CC(C3)C1)C2	-14	-5	2	2	-10	16*
CC(C)CC(=O)NC(=S)NCCc1ccccc1	1	11	-8	-3	-13	16*
Cc1ccc(S(=O)(=O)N=Nc2c(O)[nH]c3ccccc23)cc1	34	-2	0	5	-24	-3
O=C(OCc1ccc(F)cc1Cl)c1ccccn1	-7	1	-4	-2	-13	5
CC(=O)N1CCc2cc(C(=O)CN3CCCN(Cc4ccc(F)cc4)C3)ccc21	19	-3	2	-3	68*	-3
COc1ccc(C2C=C(c3ccc(Br)cc3)Nc3nc(N4C(=O)CCC4=O)nn32)cc1 (stereo not drawn)	-10	1	-3	113*[fluorescence artefact?]	-9	-1
Cc1ccc(NC(=O)CSc2nc3ccccc3c(=O)n2CCCN2CCCCC2)cc1C	2	-9	11	2	-5	0
COc1cccc(Nc2ncccc2C(=O)NCc2ccccc2)c1	-10	-10	6	52*	8	-2
Cc1ccc(OCCOCCn2ccnc2)c(Br)c1	1	5	-2	2	1	9
COc1cc(-c2ccc(NC(=O)CN3CCCCC3)c(OC)c2)ccc1NC(=O)CN1CCCCC1	-4	-6	6	17	-8	11
CS(=O)(=O)Nc1nc2n(n1)C(c1ccccc1)C=C(c1ccc(Br)cc1)N2 (stereo not drawn)	-43	8	-3	61*	-23	2
Cc1ccc2nc3sc(C(=O)NCc4ccco4)c(N)c3cc2c1	-13	6	-6	37*	-8	-5
SMILES	Plk1 PBD FP	LYP inh 2	PTPN22 act	Rev-RRE block	PLK1 kinase inh	EphB4 ephrin blk
O=C(N/N=C/C=C/c1ccccc1)c1cc2c(ccc3ccccc32)o1	11	32*	-31	-21	-8	-7
Cc1cccc(NC(=O)CSc2ncnc3nc[nH]c23)c1	21	-11	14	3	55*	-7
c1cc2c3c(cccc3c1)C(N1CCN(C3=Nc4cccc5cccc3c45)CC1)=N2	-2	11	-15	40*	-3	-4
CCOc1ccc(N(CC(=O)NC2CCCC2)C(=O)CSc2nnc(COc3ccccc3)o2)cc1	-9	1	0	3	-12	-2
CCc1nc2ccccc2c(C(=O)OCC(=O)NCCCN2CCCC2=O)c1C	-12	-4	2	1	-13	-7
O=C(N/N=C/c1ccc(-c2cccc(C(F)(F)F)c2)o1)c1cccc(F)c1	24	5	0	15	-11	-3
Cc1ccc(-c2nn(CC(=O)NCc3cc(-c4nn(C)c(=O)c5ccccc45)ccc3C)c(=O)c3ccccc23)cc1	-21	25*	-24	5	-4	0
CC1CC(NS(=O)(=O)c2cccs2)CC(C)(C)C1 (stereo not drawn)	-3	-8	10	12	-8	-1
CCOC(=O)C1=C(CSc2nc(-c3ccccc3)ccc2C#N)OC(N)=C(C#N)C1c1ccc(OC)cc1 (stereo not drawn)	-17	5	-8	44*	-5	-3
C/C(Cn1nc([N+](=O)[O-])cc1C)=N\NC(=O)c1ccc(C(C)(C)C)cc1	-5	2	-2	10	-2	7
CCN1C(=O)CS/C1=C(\C#N)S(=O)(=O)c1ccccc1	-31	2	-2	37*	-13	-10
Cc1csc(SCC(=O)NCc2cccs2)n1	-3	-3	1	8	-3	-4
CCCCCCSc1nc(O)c(C2OC(=O)c3c2ccc(OC)c3OC)c(=O)n1-c1ccccc1 (stereo not drawn)	-8	0	0	-4	-1	2
Oc1oc(-c2ccccc2)nc1C=Nc1ccccc1	-14	-3	6	3	-13	3
CS(=O)(=O)c1ccc2nc(N)sc2c1	38	8	-10	3	-8	3
O=C(CSc1nc2ccccc2c(=O)[nH]1)N1CCN(S(=O)(=O)c2ccccc2)CC1	-22	-6	2	2	-9	-9
CCCC(=O)c1ccc2c(c1)OCCO2	-12	-12	14	3	2	-5
O=C(NC1CCCCC1)c1nc2c(nnn2Cc2ccccc2Cl)c(=O)[nH]1	14	10	-7	5	-9	8
CCN1CC=C2C(C#N)=C(N)C(C#N)(C#N)[C@H](c3cccc(OC)c3OC)[C@H]2C1	-20	1	0	65*	-13	-8
CN(C)/N=C/C=C1\CC/C(=C\c2ccc(Br)cc2)C1=O	-20	-1	-3	72*	-14	-8
CN(C)c1ccc(N=Cc2nc(-c3ccccc3)oc2O)cc1	-36	16	-16	69*[fluorescence artefact?]	-8	4
CCOC(=O)c1ccc(N2CC(O)=C(c3nc4ccccc4c(=O)[nH]3)C2=N)cc1	-14	1	-8	68*	-8	3
COc1ccc(C2N=C(N)N=C(N)N2c2ccccc2OC)cc1OC (stereo not drawn)	-6	12	-8	1	-2	8

High-throughput results (PubChem BioAssay)
